Results as given in the array DNA melting data of Ke et al. (doi:10.1101/2024.01.08.574731).

How the values were obtained:
[1] = folding enthalpy; higher = less favourable; fluorescence melt of hairpins on a sequencing array, two-state fit; details: sodium 0.088 M
In short: (§1)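 On a sequenced MiSeq flow cell, library hairpins with annealed Cy3 and quencher oligos were imaged for Cy3 fluorescence in 2.5 °C steps up to 60 °C, in 50 mM Na-HEPES pH 8.0, 25 mM NaCl. Normalisation used pre-quench Cy3 and control constructs. Bootstrapped two-state fits gave melting temperature and folding enthalpy, combined by inverse variance across four replicates and with fitted temperatures raised by 9.35 °C to match UV melts.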

[2] = melting temperature; fluorescence melt of hairpins on a sequencing array, two-state fit, raised by 9.35 °C to match UV melts; details: sodium 0.088 M
In short: as §1

Sequence	folding enthalpy [1]	Tm [2]
GCAACTGGAAACAGTCGC ((.((((....)))).))	-33 kcal/mol	45.9 °C
GTGTCTGGAAACAGATGC (..((((....))))..)	-20.7 kcal/mol	40.2 °C
GCGAAGAAATTCGC (((((....)))))	-28.3 kcal/mol	55.5 °C
GTCCTGCGAAAGCACGAC (((.(((....))).)))	-21.4 kcal/mol	42.6 °C
GCCGTCGAAAGACCCGGC ((((((....)))..)))	-18.3 kcal/mol	47.9 °C
GCAAGTGCGAAAGCATGC (((..(((....))))))	-14 kcal/mol	44.5 °C
GTATGCGAAAGCAACTAC ((((((....)))..)))	-11.6 kcal/mol	36.2 °C
GCGCCGACGAAAGTCCGC (((..(((....))))))	-19.8 kcal/mol	50 °C
GTATTCGAAAGAATCTAC ((((((....)))..)))	-10.7 kcal/mol	33.3 °C
GACCCCACGAAAGTGGTC (((..(((....))))))	-8.51 kcal/mol	28.9 °C
GAGGGGAAACCCTC (((((....)))))	-24.7 kcal/mol	54 °C
GATCTAAAGGTAGATC ((((((....))))))	-18.5 kcal/mol	33.9 °C
GTGAACGGAAACGTTCAC (((((((....)))))))	-30 kcal/mol	67.8 °C
GCGACCGAAAGGTAACGC ((((((....)))..)))	-29.6 kcal/mol	51.9 °C
CGGAGACGGAAACGTCCG (((..(((....))))))	-17.6 kcal/mol	47.1 °C
GAGCCGCGAAAGCGTCTC (((.(((....))).)))	-22.4 kcal/mol	54.3 °C
GACCGTGGAAACGTGGTC ((((..(....)..))))	-23.6 kcal/mol	45.5 °C
GACATTGGAAACAGTGTC ((((.((....)).))))	-33.1 kcal/mol	42.6 °C
GCCTTAGGAAACTAAGGC (((((((....)))))))	-37 kcal/mol	60.3 °C
GATCGGCTACCGATC ((((((...))))))	-33.9 kcal/mol	56 °C
GATCTTACACAAGATC ((((((....))))))	-28.2 kcal/mol	42.7 °C
GCTAACGAAAGTTAAGC ((((((....))).)))	-27.1 kcal/mol	46.2 °C
GTCGCAGCGAAAGCTGAC (((..(((....))))))	-9.2 kcal/mol	37.1 °C

Sequence	folding enthalpy [1]	Tm [2]
GCATTCGAAAGAATCTGC ((((((....)))..)))	-21.5 kcal/mol	34.5 °C
GCGGACCCGAAAGGGCGC (((..(((....))))))	-18 kcal/mol	59.5 °C
GTAAATCGAAAGATTAC (((.(((....))))))	-14 kcal/mol	33.9 °C
GCCTACGGAAACGCAAGC ((.(.((....)).).))	-11.9 kcal/mol	26.9 °C
GCTTTTGGAAACAGAAGC ((((.((....)).))))	-25.1 kcal/mol	41.4 °C
GATCTCTTCAGAGATC ((((((....))))))	-40.9 kcal/mol	60.1 °C
GTTCGGGGAAACCCAAAC (((.(((....))).)))	-23.8 kcal/mol	36 °C
GGAATGGGAAACCACTCC (((.(((....))).)))	-33.6 kcal/mol	33.7 °C
GCGAGGCGAAAGCTGCGC (((..((....))..)))	-29.5 kcal/mol	65.1 °C
GGACCCGAAAGGGCCTCC ((((((....)))..)))	-14.7 kcal/mol	57.5 °C
GCAAGCGAAAGCTAGTGC ((((((....)))..)))	-17.8 kcal/mol	39.9 °C
TGTCGGAAACGACA (((((....)))))	-16.3 kcal/mol	60 °C
GGGCCAGGAAACCGACCC (((.(.(....).).)))	-20.9 kcal/mol	34.6 °C
GCGAGACTCGC ((((...))))	-10.2 kcal/mol	49 °C
GAGTACGAAAGTATCCTC ((((((....)))..)))	-17.6 kcal/mol	25.4 °C
GCGGGGGCGAAAGCCCGC (((..(((....))))))	-11.4 kcal/mol	65.1 °C
GCTGTAGGAAACTACAGC (((((((....)))))))	-44.6 kcal/mol	63.3 °C
GCACTGCGAAAGCTGGGC ((.(.((....)).).))	-36.6 kcal/mol	64.3 °C
GCGAACGGAAACGTTTGC ((.((((....)))).))	-46.8 kcal/mol	56.4 °C
GTTAACGGAAACGTTGAC ((.((((....)))).))	-26.9 kcal/mol	46.3 °C
GGCGGGGGAAACCCCACC ((.((((....)))).))	-27.7 kcal/mol	56.1 °C
GATCTATACGTAGATC ((((((....))))))	-40.1 kcal/mol	45.3 °C
GCGAGGCGAAAGCCCCGC (((.(((....))).)))	-26.6 kcal/mol	68.5 °C

Sequence	folding enthalpy [1]	Tm [2]
GTCTGAGCGAAAGCTGAC (((..(((....))))))	-17.6 kcal/mol	41.2 °C
GGAGCGCGAAAGCGTTCC (((.(((....))).)))	-35 kcal/mol	67.6 °C
GCTCTGCGAAAGCAGCGC ((.((((....)))).))	-17.3 kcal/mol	57.6 °C
GAAAACGAAAGTTTTC ((((((....))))))	-37.9 kcal/mol	55 °C
GATCACCGAGTGATC ((((((...))))))	-34.9 kcal/mol	55.4 °C
GCGTAGCGAAAGCTGAGC ((..(((....)))..))	-16 kcal/mol	54.4 °C
GGCGACGAAAGTCCTGCC ((((((....)))..)))	-20.4 kcal/mol	46 °C
GACGGCGAAAGCCACGTC ((((((....)))..)))	-15.3 kcal/mol	49.8 °C
GCTATGCGAAAGCTGAGC (((..((....))..)))	-21.9 kcal/mol	47.4 °C
GCCGATACGAAAGTAGGC (((..(((....))))))	-33 kcal/mol	49.3 °C
GCTTACGGAAACGTAGGC ((.((((....)))).))	-27.2 kcal/mol	50 °C
CGCTACGGAAACGTCGCG (((.(((....))).)))	-39.3 kcal/mol	51.9 °C
GTGACTGGAAACAGTTAC ((.((((....)))).))	-29.2 kcal/mol	45.5 °C
GCGGTTAGCCGC ((((....))))	-24.3 kcal/mol	62.4 °C
GATCCGCGAACGGATC ((((((....))))))	-42.3 kcal/mol	58.9 °C
GCTGGTCCGAAAGGAAGC (((..(((....))))))	-13.2 kcal/mol	34.9 °C
GCCCACGAAAGTGTTGGC ((((((....)))..)))	-20.4 kcal/mol	49 °C
GTAATCGAAAGATGTAC ((((((....))).)))	-16.9 kcal/mol	30.8 °C
GCTACAGGAAACCGTAGC (((((.(....).)))))	-31.6 kcal/mol	47.7 °C
GATCCTAGTGAGGATC ((((((....))))))	-36.2 kcal/mol	50.9 °C
GACCGCGAAAGCGGGTC ((((((....))).)))	-11.9 kcal/mol	68.8 °C
GACTGCCCGAAAGGGGTC (((..(((....))))))	-9.57 kcal/mol	35.6 °C
GCAACCGAAAGGTAGTGC ((((((....)))..)))	-20.1 kcal/mol	41.2 °C

Sequence	folding enthalpy [1]	Tm [2]
GATCTCCCAAGAGATC ((((((....))))))	-34.3 kcal/mol	53.4 °C
GATCTTGCGAAAGATC ((((((....))))))	-46.2 kcal/mol	50.6 °C
GGATCCCGAAAGGGTTCC (((.(((....))).)))	-29.8 kcal/mol	54.3 °C
GATATACGAAAGTAATC (((.(((....))))))	-9.45 kcal/mol	23.8 °C
GCAGAGCGAAAGCTACGC ((..(((....)))..))	-13.9 kcal/mol	47.2 °C
GTACTACGAAAGTACTAC (((.(((....))).)))	-17.8 kcal/mol	38.6 °C
GATCCTACAAGGATC ((((((...))))))	-33.6 kcal/mol	54.5 °C
GTTAACGAAAGTTCAAC ((((((....))).)))	-12.2 kcal/mol	26.5 °C
GATCGCACGTGCGATC ((((((....))))))	-40.4 kcal/mol	68.8 °C
GTCCACGAAAGTGGGAC ((((((....))).)))	-13.6 kcal/mol	58.3 °C
GACTACGAAAGTAAGTC ((((((....))).)))	-29.4 kcal/mol	47.1 °C
GTGGCCACGAAAGTGCAC (((..(((....))))))	-12.5 kcal/mol	38.1 °C
GGGGGAACGAAAGTTCCC (((..(((....))))))	-8.07 kcal/mol	64.3 °C
GGCTACGAAAGTATCGCC ((((((....)))..)))	-22.5 kcal/mol	40.6 °C
GATCCCACTAGGGATC ((((((....))))))	-33.1 kcal/mol	65.9 °C
GTATGCGAAAGCAAATAC ((((((....)))..)))	-16.7 kcal/mol	37.7 °C
GCGTGGGGAAACCTACGC ((((.((....)).))))	-41.3 kcal/mol	58.7 °C
GCATACACGAAAGTGTGC (((..(((....))))))	-16.1 kcal/mol	45.9 °C
GGTGGCTCGAAAGAGACC (((..(((....))))))	-13.5 kcal/mol	42 °C
GCGAGCGAAAGCTCCGC ((((((....))).)))	-18.2 kcal/mol	65.4 °C
GAAGCTGGAAACAACTTC ((((.((....)).))))	-24.2 kcal/mol	34.9 °C
GTGCTCCGAAAGGACCAC (((.(((....))).)))	-27.5 kcal/mol	45 °C
GCCGCGACGAAAGTCGGC (((..(((....))))))	-9.47 kcal/mol	62.4 °C
